NPY Y2 blocker – NPY-Y2 (human) receptor antagonism; NPY-Y2 expressing cells, antagonist mode; P49146; 140,000 tested, 0.99% active; inhibition, % at 2.7 µM; in the data active = inhibition above about 17%;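 also: 0% = vehicle with agonist challenge and 100% = reference antagonist with challenge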
Target sequence (P49146 whole entry, looked up): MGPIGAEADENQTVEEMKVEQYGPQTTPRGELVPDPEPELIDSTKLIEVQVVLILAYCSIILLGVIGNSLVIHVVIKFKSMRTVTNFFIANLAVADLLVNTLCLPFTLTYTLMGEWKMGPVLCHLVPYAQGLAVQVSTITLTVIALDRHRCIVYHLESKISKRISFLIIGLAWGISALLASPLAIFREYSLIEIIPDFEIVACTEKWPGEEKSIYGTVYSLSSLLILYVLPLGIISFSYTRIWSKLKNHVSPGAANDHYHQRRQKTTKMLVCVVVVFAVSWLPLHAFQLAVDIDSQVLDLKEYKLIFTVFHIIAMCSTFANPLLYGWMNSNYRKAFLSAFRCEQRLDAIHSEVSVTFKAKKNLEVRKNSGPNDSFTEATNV
NPY-Y2 PAM-ag – potentiators or agonists of human neuropeptide Y receptor Y2. P49146. cells expressing NPY-Y2, potentiator/agonist read-out. activation, % at 3.6 µM. 220,000 tested, 0.45% active. AID 1359; in the data active = activation above about 27%;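 also: cells stimulated with NPY near EC25 plus isoproterenol at EC100; 0% = vehicle plus submaximal agonist and 100% = vehicle plus saturating agonist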
NPY-Y1 PAM-ag – human NPY-Y1 potentiation or agonism, primary screen. activation, % at 3.6 µM. 220,000 tested, 0.37% active. P25929. NPY-Y1 expressing cells, potentiator/agonist activation; in the data active = activation above about 33%, passing the limit was not always enough;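 also: cells stimulated with NPY at EC10 then isoproterenol at EC100; 0% = low agonist plus stimulus and 100% = saturating agonist plus stimulus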
NPY Y1 blocker – blocks the human neuropeptide Y Y1 receptor | P25929 | HEK293-CNG Y1 cells, membrane potential fluorescence; NPY at EC95, then isoproterenol | inhibition, % at 3.6 µM | 200,000 tested, 1% active | AID 1040;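 active = inhibition above the campaign mean inhibition of all tested compounds plus 3 SD, cut at about 20% in these data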;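 also: 0% = DMSO wells given NPY plus isoproterenol and 100% = isoproterenol alone without NPY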
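Material: HEK293 Y1/CNG channel cell line; also added: NPY (25 nM), isoproterenol (1 µM), Ro 20-1724 (25 µM); doses: one concentration, 3.6 µM, in 0.4% DMSO; schedule: compound incubation 1 h at room temperature, readout 45 min post-stimulation; technique: membrane potential fluorescence; measure: fluorescence ratio normalized to % inhibition between controls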
* = called active by the depositor; / = no result given. Only some compounds are listed: those with a hit (about 1.8% of all), similar ones and a draw of the others.

SMILES | NPY Y2 blocker | NPY-Y2 PAM-ag | NPY-Y1 PAM-ag | NPY Y1 blocker
CCN(CC)S(=O)(=O)c1cccc(-c2nnc(SCCOc3ccccc3C)o2)c1 | 26* | -13 | -38 | 20*
Cc1ccccc1/C=N/NC(=O)Cn1cnc([N+](=O)[O-])n1 | 1 | 11 | 111* | 7
CCCCN=CC1=C(O)CC(c2ccccc2)CC1=O (stereo not given) | / | -4 | -24 | 1
Cc1cccc(-n2cnc(C(=O)N/N=C/c3ccccc3)c2)n1 | 1 | 1 | 18 | 2
COC(=O)C/C=C/[C@@H](C)[C@@H](/C=N/OC[C@H]1O[C@H](c2ccccc2)C=C[C@@H]1Oc1ccc(OC)cc1)OC | 19* | 2 | -39 | 25*
CCOC(=O)Cn1c(S(=O)(=O)Cc2ccc(F)cc2)nc(-c2ccccc2)c1-c1ccccc1 | 26* | -10 | 12 | 38*
O=C(Nc1cc(C(F)(F)F)ccc1N1CCOCC1)C1Cc2ccccc2CN1C(=O)c1ccco1 (stereo not given) | 19* | 8 | 2 | 26*
CCOC(=O)c1cnc2c(cnn2C)c1NCCCn1ccnc1 | / | 11 | -2 | 2
Cc1c(Br)c(C(F)(F)F)nn1CC(=O)NCCCn1ccnc1 | / | -10 | -5 | -2
COc1ccc(C(=O)/C=C/NCc2ccc(F)cc2)cc1OC | / | 0 | -7 | /
CN(C)C(=O)C1C2NC(=S)N(c3ccc(Cl)cc3)C1(C)Oc1ccc(Cl)cc12 (stereo not given) | / | 89* | 92* | -9
C=CCn1c(SCc2c(C)noc2C)nc2sc(C)c(C)c2c1=O | 17* | -27 | -15 | 21*
CC(C)(C)OC(=O)COc1cc(OCC(=O)OC(C)(C)C)c2c(=O)cc(-c3ccccc3)oc2c1 | 33* | -30 | -31 | 46*
CC1CCN(CCCOc2ccc(OCc3ccccc3)cc2)CC1 | 22* | -11 | -42 | 24*
COc1ccc(C(=O)Nc2nc3ccccc3s2)cc1OC | / | 6 | 12 | 6
COc1ccc(C(=O)NN(C)c2nc(C(F)(F)F)nc3ccccc23)cc1 | / | -19 | -16 | 21*
CCOc1ccc(OCC(O)CNC2CCN(Cc3ccccc3)CC2)cc1 (stereo not given) | 19* | -16 | -82 | 30*
Brc1ccc(-c2csc(/N=C/N3CCOCC3)n2)cc1 | 8 | -12 | -23 | 35*
CC1(C)C2CCC1(C)C(NC1=NCCC1)C2 (stereo not given) | 2 | -10 | 5 | -2
Cn1c(C(=O)c2ccccc2[N+](=O)[O-])nc2ccccc21 | / | 10 | 26 | -2
Cc1ccc(-c2noc(CSc3nnc(Cc4ccccc4)n3-c3ccc(Cl)cc3)n2)cc1 | 25* | -35 | -37 | 21*
Clc1ccc(CSc2nnc(-c3cccnc3)o2)cc1 | 1 | -19 | -16 | -3
COC(=O)/C=C1/SC(=NC(=O)c2ccc(F)cc2)NC1=O | / | 5 | -2 | /
Cc1cc2ncn(C(=O)c3c(-c4c(Cl)cccc4Cl)noc3C)c2cc1C | 1 | -3 | -7 | 0
Clc1cccc(Nc2nc(-c3cccnc3)cs2)c1 | / | 30* | 47* | -13
SMILES | NPY Y2 blocker | NPY-Y2 PAM-ag | NPY-Y1 PAM-ag | NPY Y1 blocker
CCSc1nnc(NC(=O)CCc2ccccc2)s1 | 4 | 16 | -20 | -1
CSc1nc(-c2ccccc2)nc(N2CCOCC2)c1C(C)=O | / | -11 | 2 | 0
Cc1ccc(C(C(=O)NC2CCCCC2)N(C(=O)Cc2c[nH]c3ccccc23)c2ccccc2C)o1 (stereo not given) | 1 | -3 | -13 | 3
COC(=O)CSc1nc(N)c2c3c(sc2n1)CCCC3 | 2 | 8 | 27 | -5
Cc1ccc2c(c1)c1c(n2CC(O)CNC(C)(C)C)CCCC1 (stereo not given) | 2 | 41* | 27 | -9
COc1ccc(CCN2C(=O)CC(N3CCN(C/C=C/c4ccccc4)CC3)C2=O)cc1OC (stereo not given) | / | 3 | -8 | /
O=c1c2nnn(-c3ccccc3)c2ncn1C/C=C/c1ccccc1 | / | -2 | -4 | -2
Cc1ccccc1OCC(O)CN1CCN(c2ccc(Cl)cc2)CC1 (stereo not given) | / | -39 | -32 | /
CC1CCN(C(=S)c2cn(Cc3ccccc3F)c3ccccc23)CC1 | 29* | -17 | -7 | 45*
COc1cccc(CN2CCC(N(CCc3ccccc3)Cc3ccccc3)CC2)c1OC | 31* | -1 | -30 | 35*
Cc1ccc(C(=O)NC(C(=O)Nc2cccc(S(N)(=O)=O)c2)C(C)C)cc1 (stereo not given) | / | 3 | -1 | /
O=C(c1ccc(S(=O)(=O)N2CCCC2)cc1)N1CCC(CN2C(=O)c3cccc4cccc(c34)C2=O)CC1 | / | -36 | 18 | /
CC(=O)NC1C(=O)N(CCc2ccccc2)c2ccc(Br)cc21 (stereo not given) | 23* | -7 | -19 | 23*
CC(C)(C)C(=O)N1N=C(c2ccc(NS(C)(=O)=O)cc2)CC1c1cccs1 (stereo not given) | / | 8 | -3 | 1
CCCCC[C@H](O)/C=C/[C@@H]1[C@@H](C/C=C\CCCC(=O)OC)[C@@H](O)C[C@H]1O | 20* | -23 | -65 | 63*
COc1ccc(C(=O)NCC(=O)OCC(=O)Nc2ccc(C)c(S(=O)(=O)N(C)C)c2)cc1OC | / | -17 | 2 | /
Cc1ccc(OCC(=O)Nc2ccc([N+](=O)[O-])cn2)cc1C | 9 | -8 | -33 | 25*
CCN(CC)C(=O)C(C)N(C#N)c1nc(C)cc(C)n1 (stereo not given) | 0 | 105* | 114* | -12
COc1ccc(-c2cc3cc(OC)c(OC)cc3c(C)n2)cc1 | / | -6 | -3 | /
Cc1cc(NC2CCCCC2)nc(NCc2ccccc2)n1 | 24* | -16 | -34 | 23*
CCOC(=O)N1CCN(CC(O)COc2ccc(C)cc2C(C)(C)C)CC1 (stereo not given) | 1 | 61* | 77* | -11
Cc1cc(O)c(C(C)C)cc1C1(c2cc(C(C)C)c(O)cc2C)OC(=O)c2ccccc21 | / | 70* | 76* | /
COc1ccc(OCC(=O)N2CCN(c3cccc(C(F)(F)F)c3)CC2)cc1 | 10 | 100* | 72* | 2
CCOC(=O)c1cnc(-n2nc(C)cc2C)nc1NC | 1 | -8 | -19 | 10
Cc1nc2sccn2c(=O)c1CCN1CCC(=C(c2ccc(F)cc2)c2ccc(F)cc2)CC1 | 39* | -21 | -58 | 29*
SMILES | NPY Y2 blocker | NPY-Y2 PAM-ag | NPY-Y1 PAM-ag | NPY Y1 blocker
C#CCOC(=O)Nc1ccc(OCC(F)(F)F)nc1 | / | -8 | 10 | /
COc1ccc(C(=O)Nc2cccc3cccnc23)cc1OC | 3 | -1 | -29 | 8
CCCCCCCCNc1ncnc2ccccc12 | 14 | 3 | 0 | 19
CN1CCc2c(sc3c2C(=O)NC(c2cccs2)N3)C1 (stereo not given) | -1 | 2 | -3 | -9
Cc1nn(-c2ccc(F)cc2)c2sc(C(=O)O)cc12 | 19* | -26 | -36 | 23*
COc1ccccc1NS(=O)(=O)c1cc([N+](=O)[O-])ccc1N/N=C/c1c[nH]c2ccccc12 | -5 | 34* | 39* | -4
CCCCC(c1nnnn1C1CCCC1)N1CCN(C2CCCC2)CC1 (stereo not given) | 46* | -27 | -20 | 31*
CCOC(=O)c1cnc(-n2nc(C)cc2C)nc1NC1CCCCC1 | 20* | 1 | -146 | 31*
Cn1ccnc1C1CCCCN1C(=O)c1cc(COc2ccc(F)cc2F)on1 (stereo not given) | / | -6 | 28 | /
CCN(CC)c1ccc(CNc2nc3ccccc3n2CCN2CCCCC2)cc1 | / | 44* | 45* | 14
